Measured values taken from ChEMBL document CHEMBL1121956, “Potential antitumor agents. 37. Organophosphorus derivatives of 9-anilinoacridine” (1982).

Assays:
L1210 = assay: Concentration for inhibiting the growth of L1210 cells by 50% over 3 days was determined; assay type: functional; settings: Mus musculus, L1210, 72 h; read-out: ID50 (the source's name)
P388 [1] = assay: Concentration for inhibiting the growth of P-388 cells by 50% over 3 days was determined; assay type: functional; settings: Mus musculus, P388, 72 h; read-out: ID50 (the source's name)
Outline: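 Cytotoxicity was measured against cultured murine leukemia cells, P-388 and L1210, over 3 days of continuous drug exposure. Culture and drug-addition conditions follow an earlier report. The value is the drug concentration that inhibits growth by 50% over the 3 days.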

P388 [2] = assay: Percentage increase in life span was measured for P-388 cells […] after intraperitoneal administration of a dose of 30 mg/kg; assay type: functional; settings: Mus musculus, P388, ip
Outline: (§1)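 Mice received 10⁶ P-388 leukemia cells ip. Drug in 0.1 mL of 30% aqueous ethanol was injected ip on days 1, 5 and 9. Doses ran from a toxic level downward at 0.67-fold intervals, with 6 mice per group and 20–30 controls. The percentage increase in mean survival time over controls was taken at the optimal dose. ILS below 20% was treated as nonsignificant.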

Nucleic Acid = assay: […] association constant for DNA binding to poly (dA.dT); assay type: nucleic-acid assay
Outline: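 Association constant for binding to the synthetic polynucleotide poly(dA-dT). Measured by a method described in earlier work.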

P388 [3] = assay: Percentage increase in life span was measured for P-388 cells […] after intraperitoneal administration of a dose of 8.9 mg/kg; assay type: functional; settings: Mus musculus, P388, ip; outline: as §1
P388 [4] = assay: Percentage increase in life span was measured for P-388 cells […] after intraperitoneal administration of a dose of 66 mg/kg; assay type: functional; settings: Mus musculus, P388, ip; outline: as §1
P388 [5] = assay: Percentage increase in life span was measured for P-388 cells […] after intraperitoneal administration of a dose of 33 mg/kg; assay type: functional; settings: Mus musculus, P388, ip; outline: as §1
P388 [6] = assay: Percentage increase in life span was measured for P-388 cells […] after intraperitoneal administration of a dose of 65 mg/kg; assay type: functional; settings: Mus musculus, P388, ip; outline: as §1
P388 [7] = assay: Percentage increase in life span was measured for P-388 cells […] after intraperitoneal administration of a dose of 330 mg/kg; assay type: functional; settings: Mus musculus, P388, ip; outline: as §1
P388 [8] = assay: animal or person; settings: Mus musculus, P388, ip
P388 [9] = assay: Percentage increase in life span was measured for P-388 cells […] after intraperitoneal administration of a dose of 110 mg/kg; assay type: functional; settings: Mus musculus, P388, ip; outline: as §1
P388 [10] = assay: Percentage increase in life span was measured for P-388 cells […] after intraperitoneal administration of a dose of 50 mg/kg; assay type: functional; settings: Mus musculus, P388, ip; outline: as §1
P388 [11] = assay: Percentage increase in life span was measured for P-388 cells […] after intraperitoneal administration of a dose of 150 mg/kg; assay type: functional; settings: Mus musculus, P388, ip; outline: as §1
P388 [12] = assay: Percentage increase in life span was measured for P-388 cells […] after intraperitoneal administration of a dose of 125 mg/kg; assay type: functional; settings: Mus musculus, P388, ip; outline: as §1
P388 [13] = assay: Percentage increase in life span was measured for P-388 cells […] after intraperitoneal administration of a dose of 190 mg/kg; assay type: functional; settings: Mus musculus, P388, ip; outline: as §1
P388 [14] = assay: Percentage increase in life span was measured for P-388 cells […] after intraperitoneal administration of a dose of 250 mg/kg; assay type: functional; settings: Mus musculus, P388, ip; outline: as §1

**Q.** For `O=P1(Nc2ccc(Nc3c4ccccc4nc4ccccc34)cc2)OCCO1`, which IC50 (L1210) is on record?
**A.** 180 nM

**Q.** What about the IC50 (P388 [1]) of the same compound?
**A.** 110 nM

**Q.** What about the ILS at 30 mg/kg (P388 [2]) of the same compound?
**A.** 54%

**Q.** And the Log K (Nucleic Acid)?
**A.** 6.52

**Q.** Which results are given for `COc1cc(NP(=O)(OC)OC)ccc1Nc1c2ccccc2nc2ccccc12`?
**A.** IC50 (L1210): 70 nM; IC50 (P388 [1]): 36 nM; ILS at 8.9 mg/kg (P388 [3]): 67%; Log K (Nucleic Acid): 5.64

**Q.** Which IC50 (L1210) does the source give for `CS(=O)(=O)Nc1cccc(Nc2c3ccccc3nc3ccccc23)c1` here?
**A.** 110 nM

**Q.** And the IC50 (P388 [1])?
**A.** 90 nM

**Q.** And the ILS at 66 mg/kg (P388 [4])?
**A.** 53%

**Q.** What does the source list for `COP(=O)(Nc1ccc(Nc2c3ccccc3nc3ccccc23)cc1)OC`?
**A.** IC50 (L1210): 15 nM; IC50 (P388 [1]): 10 nM; ILS at 33 mg/kg (P388 [5]): 74%; Log K (Nucleic Acid): 6.26

**Q.** With `COP(=O)(O)Nc1ccc(Nc2c3ccccc3nc3ccccc23)cc1` as the compound, how does the IC50 (L1210) read?
**A.** 2000 nM

**Q.** And the IC50 (P388 [1])?
**A.** 4000 nM

**Q.** What about the Log K (Nucleic Acid) of the same compound?
**A.** 5.37

**Q.** Which IC50 (L1210) does the source give for `CP(C)(=O)Nc1ccc(Nc2c3ccccc3nc3ccccc23)cc1` here?
**A.** 1300 nM

**Q.** And the IC50 (P388 [1])?
**A.** 1000 nM

**Q.** What about the ILS at 65 mg/kg (P388 [6]) of the same compound?
**A.** 18%

**Q.** And the Log K (Nucleic Acid)?
**A.** 6.81

**Q.** What does the source list for `CS(=O)(=O)Cc1ccc(Nc2c3ccccc3nc3ccccc23)cc1`?
**A.** IC50 (L1210): 250 nM; IC50 (P388 [1]): 270 nM; ILS at 330 mg/kg (P388 [7]): 49%; Log K (Nucleic Acid): 5.76

**Q.** `COc1cc(NS(C)(=O)=O)ccc1Nc1c2ccccc2nc2ccccc12` [AMSACRINE] was tested. Which IC50 (P388 [1]) did it give?
**A.** 30 nM

**Q.** What about the Log K (Nucleic Acid) of the same compound?
**A.** 5.57

**Q.** And the ILS at 13.3 mg/kg (P388 [8])?
**A.** 78%

**Q.** What does the source list for `CNC(=O)Nc1ccc(Nc2c3ccccc3nc3ccccc23)cc1`?
**A.** IC50 (L1210): 100 nM; IC50 (P388 [1]): 86 nM; ILS at 30 mg/kg (P388 [2]): 53%

**Q.** `CC(=O)Nc1ccc(Nc2c3ccccc3nc3ccccc23)cc1` was tested. Which IC50 (L1210) did it give?
**A.** 100 nM

**Q.** What about the IC50 (P388 [1]) of the same compound?
**A.** 54 nM

**Q.** And the ILS at 30 mg/kg (P388 [2])?
**A.** 57%

**Q.** For `CCOP(=O)(Nc1ccc(Nc2c3ccccc3nc3ccccc23)cc1)OCC`, which IC50 (L1210) is on record?
**A.** 230 nM

**Q.** And the IC50 (P388 [1])?
**A.** 200 nM

**Q.** And the ILS at 110 mg/kg (P388 [9])?
**A.** 28%

**Q.** What about the Log K (Nucleic Acid) of the same compound?
**A.** 6.47

**Q.** How did the IC50 (L1210) turn out when `COC(=O)Nc1ccc(Nc2c3ccccc3nc3ccccc23)cc1` was run?
**A.** 60 nM

**Q.** What about the IC50 (P388 [1]) of the same compound?
**A.** 26 nM

**Q.** And the ILS at 30 mg/kg (P388 [2])?
**A.** 98%

**Q.** `CN(C)P(=O)(Nc1ccc(Nc2c3ccccc3nc3ccccc23)cc1)N(C)C` was tested. Which IC50 (L1210) did it give?
**A.** 1500 nM

**Q.** What about the IC50 (P388 [1]) of the same compound?
**A.** 1300 nM

**Q.** And the ILS at 50 mg/kg (P388 [10])?
**A.** 29%

**Q.** What about the Log K (Nucleic Acid) of the same compound?
**A.** 6.08

**Q.** Which IC50 (L1210) does the source give for `CS(=O)(=O)Nc1ccc(Nc2c3ccccc3nc3ccccc23)cc1` here?
**A.** 35 nM

**Q.** What about the IC50 (P388 [1]) of the same compound?
**A.** 40 nM

**Q.** And the ILS at 150 mg/kg (P388 [11])?
**A.** 93%

**Q.** How did the IC50 (L1210) turn out when `CNP(=O)(NC)Nc1ccc(Nc2c3ccccc3nc3ccccc23)cc1` was run?
**A.** 2500 nM

**Q.** And the IC50 (P388 [1])?
**A.** 2000 nM

**Q.** And the ILS at 50 mg/kg (P388 [10])?
**A.** 11%

**Q.** And the Log K (Nucleic Acid)?
**A.** 6.84

**Q.** For `O=P1(Nc2ccc(Nc3c4ccccc4nc4ccccc34)cc2)NCCCO1` (stereo unspecified), which IC50 (L1210) is on record?
**A.** 800 nM

**Q.** And the IC50 (P388 [1])?
**A.** 450 nM

**Q.** What about the ILS at 50 mg/kg (P388 [10]) of the same compound?
**A.** 9%

**Q.** And the Log K (Nucleic Acid)?
**A.** 6.58

**Q.** Which results are given for `COP(=O)(Cc1ccc(Nc2c3ccccc3nc3ccccc23)cc1)OC`?
**A.** IC50 (L1210): 670 nM; IC50 (P388 [1]): 1400 nM; ILS at 125 mg/kg (P388 [12]): 2%; Log K (Nucleic Acid): 5.67

**Q.** What does the source list for `O=P1(Nc2ccc(Nc3c4ccccc4nc4ccccc34)cc2)OCCCO1`?
**A.** IC50 (L1210): 110 nM; IC50 (P388 [1]): 50 nM; ILS at 30 mg/kg (P388 [2]): 47%; Log K (Nucleic Acid): 6.78

**Q.** With `COP(=O)(NC(=O)c1ccc(Nc2c3ccccc3nc3ccccc23)cc1)OC` as the compound, how does the IC50 (L1210) read?
**A.** > 35 nM

**Q.** What about the IC50 (P388 [1]) of the same compound?
**A.** 4800 nM

**Q.** What about the ILS at 190 mg/kg (P388 [13]) of the same compound?
**A.** 12%

**Q.** What about the Log K (Nucleic Acid) of the same compound?
**A.** 5.56

**Q.** Which IC50 (L1210) does the source give for `COP(=O)(Nc1cccc(Nc2c3ccccc3nc3ccccc23)c1)OC` here?
**A.** 1800 nM

**Q.** What about the IC50 (P388 [1]) of the same compound?
**A.** 1400 nM

**Q.** And the ILS at 250 mg/kg (P388 [14])?
**A.** 34%

**Q.** What about the Log K (Nucleic Acid) of the same compound?
**A.** 5.66

**Q.** Which results are given for `NP(=O)(O)Nc1ccc(Nc2c3ccccc3nc3ccccc23)cc1`?
**A.** IC50 (L1210): 1800 nM; IC50 (P388 [1]): 2800 nM; Log K (Nucleic Acid): 4.83
